The record followed here is ChEMBL document CHEMBL4321830, “A Chemical-Intervention Strategy To Circumvent Peptide Hydrolysis by d-Stereoselective Peptidases” (J Med Chem, 2019).

Activity calls are given as the source filed them. The calls are words filed in the database; no cut-off is given here. Where a SMILES comes first, the peptide text is derived from it. [ ]: non-standard residue; d: D form. The star is where a group is joined. NMeF = CN[C@@H](Cc1ccccc1)C(=O)O; dDab = NCC[C@@H](N)C(=O)O; Octanoyl = CCCCCCCC(=O)*; Dab = NCC[C@H](N)C(=O)O; Sar = CNCC(=O)O

One data set relates to D-peptidase BogQ. In words: Substrate activity at bacterial D-peptidase BogQ expressed in Escherichia coli BL21 assessed as enzyme-mediated compound hydrolysis at 50 uM incubated for 1 hr by UPLC-MS analysis. In kind it is ADME. Particulars: bacteria; read-out: Activity. Put shortly: (§1)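 His-purified (Ni-NTA) enzyme from IPTG-induced E. coli BL21 (200 μM IPTG after 15 °C hold). Substrate 50 μM with BogQ 20 nM for 1 h or TriFpep 200 nM for 24 h, 37 °C, in 25% PBS pH 7.4. Quenched with cold methanol, cleavage ratio by UPLC–MS at end point; two independent experiments.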

The next data set deals with Staphylococcus aureus. Description: Antibacterial activity against Staphylococcus aureus NCTC 10788 assessed as bacterial growth inhibition by microbroth dilution method. In kind it is functional. Background: In broth dilution the organism is exposed to a series of concentrations in liquid medium.
The test system of another data set is D-peptidase TriF. Description: Substrate activity at Paenibacillus polymyxa CICC10580 D-peptidase TriF expressed in Escherichia coli BL21 assessed as enzyme-mediated compound hydrolysis at 50 uM incubated for 24 hrs by UPLC-MS analysis. In kind it is ADME. Particulars: read-out: Activity. The method, boiled down: as §1
The subject of data set [1] is Escherichia coli. In words: Binding affinity to Escherichia coli NCTC 12241 lipid 2 assessed as formation of zone of inhibition at 60 uM incubated for 16 hrs by spot-on-lawn assay. Put shortly: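 E. coli NCTC 12241 suspended to OD600 ~1.0 in MHB, mixed into molten 0.75% MH soft agar and poured over 1.5% MHA. Peptide (final 60 μM) preincubated at 37 °C with 7 equiv chemically synthesized Gram-positive lipid II, 10 μL spotted alongside peptide alone; 16 h, 37 °C. Loss of inhibition zone indicates lipid II sequestration.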

The nature of data set [2]: Hemolytic activity in sheep erythrocytes assessed as hemolysis at 200 ug/ml incubated for 30 by spectrophotometry relative to control. It counts as ADME, cell-based, Ovis aries, Erythrocyte. The settings on record: read-out: Activity. Put shortly:
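Defibrinated sheep blood washed four times in PBS, resuspended, mixed 1:1 with peptide in PBS (200 μg/mL in well before mixing); 30 min, 37 °C. Diluted, centrifuged, supernatant absorbance at 415 nm. Percent hemolysis relative to 0.1% Triton X-100, PBS blank; triplicate, two independent experiments averaged.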

Data set [3] deals with Escherichia coli. In words: Antibacterial activity against Escherichia coli NCTC 12241 assessed as bacterial growth inhibition by microbroth dilution method. It counts as functional.

Broadly, the MIC is the lowest concentration that inhibits growth of the organism. As to `CCCCCCCC(=O)N[C@@H](C(=O)N[C@H](CCN)C(=O)NCC(=O)N[C@H](CO)C(=O)N[C@H](Cc1c[nH]c2ccccc12)C(=O)N(C)CC(=O)N[C@@H](CCN)C(=O)N[C@H](CCN)C(=O)N(C)[C@@H](Cc1ccccc1)C(=O)N[C@@H](CCC(=O)O)C(=O)N[C@H](C(=O)N[C@@H](C(=O)N[C@@H](C)C(=O)O)C(C)C)C(C)C)C(C)C` (Octanoyl-[dV][dDab]G[dS][dW][Sar][Dab][dDab][NMeF]EV[dV]A-OH), the metabolised at 1 h, 50 µM in the data set on D-peptidase BogQ was 43%. Further, the values for the MIC in the data set on Staphylococcus aureus and in the data set on Escherichia coli [3] were over 50 µg/mL and 6.25 µg/mL, respectively. In addition, in the data set on D-peptidase TriF, the metabolised at 24 h, 50 µM is 0%. Further, the outcome in the data set on Escherichia coli [1] was Active. Besides, the hemolysis at 0.5 h, 200 ug/ml in data set [2] is 60 to 78%.
